ADAM17 inh = ADAM17 inhibitors, primary screen, biochemical, QFRET. Disintegrin and metalloproteinase domain-containing protein 17 (Homo sapiens), P78536. recombinant ADAM17, EDANS/DABCYL FRET peptide cleavage. inhibition, % at 6.95 µM. 0.83% of 370,000 active. AID 720648, 2013;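 active = inhibition above the mean of compounds lying between control limits plus 3 SD, set per campaign, cut at about 8.5% in these data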
PLC-gamma1 inh = PLC-gamma1 enzyme inhibitors, primary screen, biochemical, fluorescence, purified enzyme. 1-phosphatidylinositol 4,5-bisphosphate phosphodiesterase gamma-1 (Homo sapiens), P19174. inhibition, % at 12.2 µM. AID 720700, 2013. 0.84% of 370,000 active. fluorogenic substrate; in the data active = inhibition above about 9.5%
Target sequence (P19174 whole entry, looked up): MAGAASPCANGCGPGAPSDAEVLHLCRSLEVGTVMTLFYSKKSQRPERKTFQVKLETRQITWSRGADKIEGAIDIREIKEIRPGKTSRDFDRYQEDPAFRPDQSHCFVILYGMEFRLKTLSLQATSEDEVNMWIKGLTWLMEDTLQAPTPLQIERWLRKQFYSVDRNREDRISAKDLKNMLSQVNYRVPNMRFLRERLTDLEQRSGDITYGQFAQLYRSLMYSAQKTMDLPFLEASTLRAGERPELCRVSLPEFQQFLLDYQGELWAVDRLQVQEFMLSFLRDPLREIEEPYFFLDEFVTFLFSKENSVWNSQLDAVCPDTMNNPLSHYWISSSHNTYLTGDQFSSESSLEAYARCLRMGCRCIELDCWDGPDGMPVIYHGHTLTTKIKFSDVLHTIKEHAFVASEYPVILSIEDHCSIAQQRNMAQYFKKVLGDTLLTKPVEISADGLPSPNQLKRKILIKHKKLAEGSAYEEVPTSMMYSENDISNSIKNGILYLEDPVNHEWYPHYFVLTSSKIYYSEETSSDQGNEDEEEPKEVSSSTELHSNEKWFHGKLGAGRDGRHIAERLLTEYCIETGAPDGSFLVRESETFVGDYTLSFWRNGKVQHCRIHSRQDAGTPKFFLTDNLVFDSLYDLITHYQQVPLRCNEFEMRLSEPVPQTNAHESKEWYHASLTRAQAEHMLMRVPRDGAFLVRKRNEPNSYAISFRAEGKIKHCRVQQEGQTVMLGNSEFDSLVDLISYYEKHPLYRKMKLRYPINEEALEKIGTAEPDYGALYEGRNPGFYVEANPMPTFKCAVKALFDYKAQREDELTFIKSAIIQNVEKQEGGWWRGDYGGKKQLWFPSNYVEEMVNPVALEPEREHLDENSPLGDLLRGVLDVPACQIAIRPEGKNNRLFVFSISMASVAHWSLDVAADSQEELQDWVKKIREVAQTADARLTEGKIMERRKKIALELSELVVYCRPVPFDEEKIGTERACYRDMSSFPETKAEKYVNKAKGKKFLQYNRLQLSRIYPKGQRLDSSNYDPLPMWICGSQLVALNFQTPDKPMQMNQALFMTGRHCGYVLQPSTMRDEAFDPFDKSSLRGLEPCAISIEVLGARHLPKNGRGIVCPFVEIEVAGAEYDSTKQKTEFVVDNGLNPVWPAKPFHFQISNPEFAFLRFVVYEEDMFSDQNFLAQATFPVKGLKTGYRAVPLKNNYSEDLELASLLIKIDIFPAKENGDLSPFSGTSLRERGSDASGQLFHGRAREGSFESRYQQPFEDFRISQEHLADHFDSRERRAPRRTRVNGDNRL
DDE Tn6 FP inh = inhibitors of Tn6 peptide binding to fibrin DD(E), primary screen, biochemical, fluorescence polarization, human fibrin, Tn6 probe; AID 720509, 2013; 0.21% of 370,000 active; Fibrin DD(E) TRITC-Tn6 fluorescence polarization displacement; inhibition, % at 8.3 µM; Fibrinogen beta chain (Homo sapiens), P02675;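 active = inhibition above a per-campaign cutoff: mean of compounds within control limits plus 3 SD, cut at about 15% in these data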
DDE Tn7 FP inh = inhibitors of Tn7 peptide binding to fibrin DD(E), primary screen, biochemical, fluorescence polarization, human fibrin, Tn7 probe | inhibition, % at 8.3 µM | 0.13% of 370,000 active | AID 720508, 2013 | FP displacement of FITC-Tn7 peptide from fibrin DD(E); 0% = median of compound wells per plate;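 active = inhibition above the mean of compounds falling within the control limits plus 3 SD of them, cut at about 14% in these data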
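Assay system: Fibrin-DD(E) protein isolated from polymerized human fibrin clots; read-out basis: percent inhibition; medium: Tris/NaCl/CaCl2 buffer, pH 7.8; signal: FP measurement; incubation: 10 min plus 3 h, room temperature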
PLCb3 inh = human PLC-beta3 inhibitors, primary screen, biochemical, fluorescence | Purified PLC-beta3, fluorogenic substrate | 1-phosphatidylinositol 4,5-bisphosphate phosphodiesterase beta-3 (Homo sapiens), Q01970 | 0.18% of 370,000 active | inhibition, % at 12.2 µM; in the data active = inhibition above about 11%
ADAM10 inh = human ADAM10 inhibitors, primary screen, biochemical, QFRET, HTS; inhibition, % at 7 µM; recombinant ADAM10, EDANS/DABCYL FRET peptide cleavage, 3 h; AID 720582, 2013; 0.62% of 370,000 active; Disintegrin and metalloproteinase domain-containing protein 10 (Homo sapiens), O14672;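 active = inhibition above a per-campaign cutoff equal to the mean of compounds falling between control-based bounds plus 3 SD, cut at about 20% in these data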
ADAM10 confirm = human ADAM10 inhibitors, confirmation, biochemical, QFRET, triplicate; AID 743208, 2013; 1% of 2,100 active; shares compounds with ADAM10 inh; ADAM10 QFRET peptide cleavage, EDANS fluorescence; inhibition, % at 6.95 µM;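 active = inhibition above about 20% chosen separately for each screening run, limit read from the data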
ADAM17 ctr = ADAM17 inhibitors, counter-screen for ADAM10 exosite inhibitor project, biochemical, QFRET, high throughput; 0.5% of 2,100 active; AID 743214, 2013; ADAM17 QFRET peptide cleavage, EDANS fluorescence; inhibition, % at 6.95 µM; shares compounds with ADAM10 inh;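 active = mean triplicate inhibition above the solvent-only control wells' mean plus 3 SD, cut at about 12% in these data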
ADAM10 ctr = ADAM10 inhibitors, counter-screen for ADAM17 exosite inhibitor project, biochemical, FRET, human ADAM10; recombinant ADAM10, EDANS/DABCYL FRET peptide cleavage, 3 h; inhibition, % at 6.95 µM; 47% of 2,900 active; shares compounds with ADAM17 inh;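 active = mean inhibition over the triplicate runs exceeds the activity threshold set in the earlier primary screen, cut at about 20% in these data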
ADAM17 confirm = ADAM17 inhibitors, hit retest, confirmation, biochemical, QFRET peptide cleavage | shares compounds with ADAM17 inh | recombinant ADAM17, EDANS/DABCYL QFRET peptide cleavage | inhibition, % at 6.95 µM | 65% of 2,900 active | AID 743257, 2014;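 active = mean inhibition across replicates above the hit cutoff set in the primary screen, cut at about 8.5% in these data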
Numbers stand for hits; – = inactive; · = no result shown. A selection: hits, their analogues and other compounds. The true share with any hit is near 2.3%.

SMILES	ADAM17 inh	PLC-gamma1 inh	DDE Tn6 FP inh	DDE Tn7 FP inh	PLCb3 inh	ADAM10 inh	ADAM10 confirm	ADAM17 ctr	ADAM10 ctr	ADAM17 confirm
C[C@H]1[C@@H](NS(=O)(=O)c2ccccc2[N+](=O)[O-])CC[C@@]23CCCN2C(=O)CCC[C@@H]13	–	–	–	–	–	–	·	·	·	·
COc1cc(NC(=O)C2CCCN(S(=O)(=O)c3ccccc3)C2)cc(OC)c1 (centres undefined)	–	–	–	–	–	–	·	·	·	·
COc1ccccc1NC(=O)C/C(N)=N/OCC(=O)Nc1cccc(Cl)c1	–	–	–	–	–	–	·	·	·	·
CC(C)C[C@H](NC(=O)c1nc[nH]c1C(=O)NCCCCCNC(=O)OC(C)(C)C)C(=O)OC(C)(C)C	9.8	–	–	–	–	22.8	–	–	34.8	15.2
CC(O)(c1cccc(F)c1)c1nc(-c2cccc(C(F)(F)F)c2)cs1 (centres undefined)	11.1	–	–	–	–	23.2	–	–	45.4	28.1
CC(=O)c1cccc(-c2ccnc3c2CC(C(=O)Nc2ccc(Cl)cc2)O3)c1 (centres undefined)	8.7	–	–	–	–	24	–	–	–	–
O=C(OCc1cn(Cc2cc(F)cc(F)c2)nn1)N1CCOCC1	–	–	–	–	–	–	·	·	·	·
COc1ccc(NC(=O)COC(=O)c2c3c(nc4ccccc24)CCCC3)cc1Cl	12	–	–	–	–	23	–	–	30	19
CCN(CC)C(=O)[C@H]1C[C@H](CC(=O)NCc2cccc(C(F)(F)F)c2)C(=O)N2CCc3c([nH]c4ccc(Cl)cc34)[C@]12C	11	–	–	–	–	23	–	–	31	13
COc1cccc(CNC2CCC23CCC(C)CC3)c1 (centres undefined)	–	–	–	–	–	–	·	·	·	·
C[C@H]1CN([C@@H](C)CO)C(=O)c2cc(NC(=O)Cc3ccccc3)ccc2O[C@H]1CN(C)Cc1ccccc1	–	–	–	–	–	–	·	·	·	·
CCCc1nc2nc(C)c(NS(=O)(=O)c3ccc(C(C)(C)C)cc3)c(=O)n2[nH]1	–	–	–	–	–	–	·	·	·	·
O=C(O)c1ccc(N=Nc2c(O)[nH]c3ccc(Br)cc23)cc1	–	–	–	–	–	–	·	·	·	·
CC(=O)C(N=Nc1ccccc1)(Sc1nnc(-c2ccccc2)n1-c1ccccc1)C(C)=O	14	–	–	–	–	26	–	–	–	10
CCCCOC(=O)c1ccc(NC(=O)c2c(Cl)ccc(Cl)c2OC)cc1	9.3	–	–	–	–	22.2	–	–	22.0	13.6
O=C(CSc1nc2sc3c(c2c(=O)n1-c1ccc(Cl)cc1)CCC3)Nc1ccc(C(=O)O)cc1	–	–	–	–	–	–	·	·	·	·
O=C(CSc1nc(Nc2ccccc2)nc(N2CCOCC2)n1)Nc1ccc([N+](=O)[O-])cc1	–	–	–	–	–	–	·	·	·	·
CCC(C)Cn1cnc2c(Sc3c([N+](=O)[O-])ncn3C)nc(N)nc21 (centres undefined)	–	–	–	–	–	–	·	·	·	·
O=C(Cc1c(Sc2ccccc2)c2ccccc2n1Cc1ccccc1)NCCO	14.1	–	–	–	–	30.1	–	–	–	9.1
Cc1nc2ccc(NC(=O)c3ccc(S(=O)(=O)N(C)c4ccccc4)cc3)cc2s1	16	–	–	–	–	29	–	–	–	13
CC(C)c1ccc[n+](-c2nc([O-])sc2C=O)c1	–	–	–	–	–	–	·	·	·	·
Cc1cc2oc(=O)cc(-c3ccccc3)c2c(C)c1-c1ccc(O)cc1	16.1	–	–	–	–	33.1	–	–	–	12.7
COCCCOc1cc(NCc2ccccc2)c2ncn(C(C)C)c2c1	–	–	–	–	–	–	·	·	·	·
OC(c1ccccc1)(c1nc(-c2cccc(C(F)(F)F)c2)cs1)C(F)(F)F (centres undefined)	13.8	–	–	–	–	26.0	–	–	35.2	19.0
CCOc1ccc(Br)cc1S(=O)(=O)Nc1ccc(Cl)c(S(=O)(=O)N(CC)c2ccccc2)c1	9.4	–	–	–	–	27	–	–	35	19
COC(=O)C[C@@H]1CC[C@H]2[C@@H](COc3ccc(NC(=O)c4ccc(C(F)(F)F)cc4)cc3C(=O)N2C)O1	–	–	–	–	–	–	·	·	·	·
COCCOc1ccc(C(F)(F)F)cc1NC(=O)COC(=O)c1cc([N+](=O)[O-])ccc1N1CCOCC1	8.9	–	–	–	–	22.0	–	–	–	8.9
CCOc1ccc(NS(=O)(=O)c2cc(NC(=O)c3cccc(C)c3)ccc2Cl)cc1	13.7	–	–	–	–	31.1	–	–	31.4	18.7
CCCCCCCCN1C(=O)[C@H](CC(=O)NCc2ccc(OC)c(OC)c2)C[C@@]2(C(=O)OCC)CCCC=C12	13	–	–	–	–	31	–	–	41	22
